Laboratory results from ChEMBL document CHEMBL4732237, “Discovery of 4-alkoxy-2-aryl-6,7-dimethoxyquinolines as a new class of topoisomerase I inhibitors endowed with potent in vitro anticancer activity” (2021).

Tests used:
Type in all cases: functional
Conditions in all cases: read-out: GI
[1] = system: HL-60(TB); assay: Growth inhibition of human HL-60(TB) cells at 10 uM incubated for 48 hrs by sulforhodamine B assay relative to control
Summary of the method: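 NCI-60 one-dose screen: same culture, 48 h drug exposure and SRB read-out. Reported as percent growth relative to no-drug control and to time-zero cell number; 0–100 means growth inhibition, below 0 means lethality.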

[2] = system: K562; assay: Growth inhibition of human K562 cells at 10 uM incubated for 48 hrs by sulforhodamine B assay relative to control
Summary of the method: (§1)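 NCI-60 single-dose screen. Cells were grown in RPMI 1640 with 5% FBS and 2 mM L-glutamine and plated 24 h before drug addition. Compound was added at one concentration in DMSO-derived medium and incubated for 48 h at 37 °C in 5% CO2. Read-out was SRB protein stain at 515 nm. Result is percent growth versus the no-drug control and the time-zero cell count; values below 0 indicate lethality.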

[3] = system: MOLT-4; assay: Growth inhibition of human MOLT-4 cells at 10 uM incubated for 48 hrs by sulforhodamine B assay relative to control
Summary of the method: (§2)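 NCI one-dose screen. Cells grown in RPMI 1640 with 5% FBS and 2 mM L-glutamine, plated and incubated 24 h at 37 °C, 5% CO2. DMSO-dissolved drug added, then 48 h further incubation. Adherent cells fixed with cold TCA, suspension cells fixed after settling. Stained with 0.4% SRB, absorbance read at 515 nm. Reported as percent growth relative to no-drug control and time-zero cell number.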

[4] = system: SR; assay: Growth inhibition of human SR cells at 10 uM incubated for 48 hrs by sulforhodamine B assay relative to control; summary of the method: as §2
[5] = system: EKVX; assay: Growth inhibition of human EKVX cells at 10 uM incubated for 48 hrs by sulforhodamine B assay relative to control; summary of the method: as §1
[6] = system: HOP-62; assay: Growth inhibition of human HOP-62 cells at 10 uM incubated for 48 hrs by sulforhodamine B assay relative to control; summary of the method: as §1
[7] = system: NCI-H23; assay: Growth inhibition of human NCI-H23 cells at 10 uM incubated for 48 hrs by sulforhodamine B assay relative to control; summary of the method: as §2
[8] = system: NCI-H322M; assay: Growth inhibition of human NCI-H322M cells at 10 uM incubated for 48 hrs by sulforhodamine B assay relative to control; summary of the method: as §2
[9] = system: NCI-H460; assay: Growth inhibition of human NCI-H460 cells at 10 uM incubated for 48 hrs by sulforhodamine B assay relative to control; summary of the method: as §2
[10] = system: NCI-H522; assay: Growth inhibition of human NCI-H522 cells at 10 uM incubated for 48 hrs by sulforhodamine B assay relative to control; summary of the method: as §2
[11] = system: COLO 205; assay: Growth inhibition of human COLO 205 cells at 10 uM incubated for 48 hrs by sulforhodamine B assay relative to control; summary of the method: as §1
[12] = system: KM12; assay: Growth inhibition of human KM12 cells at 10 uM incubated for 48 hrs by sulforhodamine B assay relative to control; summary of the method: as §1
[13] = system: SW-620; assay: Growth inhibition of human SW-620 cells at 10 uM incubated for 48 hrs by sulforhodamine B assay relative to control
Summary of the method: (§3)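 NCI one-dose screen across a 59-line panel. Cells were grown in RPMI 1640 with 5% FBS and 2 mM L-glutamine, plated and pre-incubated 24 h, then exposed to drug for 48 h at 37 °C, 5% CO2. Adherent cells were fixed with cold TCA (10% final), stained with 0.4% SRB in 1% acetic acid and read at 515 nm. Result is percent growth relative to no-drug control and time-zero cell count.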

[14] = system: SF-268; assay: Growth inhibition of human SF-268 cells at 10 uM incubated for 48 hrs by sulforhodamine B assay relative to control; summary of the method: as §2
[15] = system: SF-539; assay: Growth inhibition of human SF-539 cells at 10 uM incubated for 48 hrs by sulforhodamine B assay relative to control; summary of the method: as §2
[16] = system: SNB-19; assay: Growth inhibition of human SNB-19 cells at 10 uM incubated for 48 hrs by sulforhodamine B assay relative to control; summary of the method: as §2
[17] = system: SNB-75; assay: Growth inhibition of human SNB-75 cells at 10 uM incubated for 48 hrs by sulforhodamine B assay relative to control; summary of the method: as §2
[18] = system: U-251; assay: Growth inhibition of human U-251 cells at 10 uM incubated for 48 hrs by sulforhodamine B assay relative to control; summary of the method: as §3
[19] = system: M14; assay: Growth inhibition of human M14 cells at 10 uM incubated for 48 hrs by sulforhodamine B assay relative to control; summary of the method: as §1
[20] = system: MDA-MB-435; assay: Growth inhibition of human MDA-MB-435 cells at 10 uM incubated for 48 hrs by sulforhodamine B assay relative to control; summary of the method: as §1
[21] = system: SK-MEL-2; assay: Growth inhibition of human SK-MEL-2 cells at 10 uM incubated for 48 hrs by sulforhodamine B assay relative to control; summary of the method: as §2
[22] = system: UACC-257; assay: Growth inhibition of human UACC-257 cells at 10 uM incubated for 48 hrs by sulforhodamine B assay relative to control; summary of the method: as §3
[23] = system: UACC-62; assay: Growth inhibition of human UACC-62 cells at 10 uM incubated for 48 hrs by sulforhodamine B assay relative to control; summary of the method: as §3
[24] = system: IGROV-1; assay: Growth inhibition of human IGROV-1 cells at 10 uM incubated for 48 hrs by sulforhodamine B assay relative to control; summary of the method: as §1
[25] = system: OVCAR-3; assay: Growth inhibition of human OVCAR-3 cells at 10 uM incubated for 48 hrs by sulforhodamine B assay relative to control; summary of the method: as §2
[26] = system: OVCAR-4; assay: Growth inhibition of human OVCAR-4 cells at 10 uM incubated for 48 hrs by sulforhodamine B assay relative to control; summary of the method: as §2
[27] = system: OVCAR-5; assay: Growth inhibition of human OVCAR-5 cells at 10 uM incubated for 48 hrs by sulforhodamine B assay relative to control; summary of the method: as §2
[28] = system: OVCAR-8; assay: Growth inhibition of human OVCAR-8 cells at 10 uM incubated for 48 hrs by sulforhodamine B assay relative to control; summary of the method: as §2
[29] = system: NCI/ADR-RES; assay: Growth inhibition of human NCI/ADR-RES cells at 10 uM incubated for 48 hrs by sulforhodamine B assay relative to control; summary of the method: as §2
[30] = system: SK-OV-3; assay: Growth inhibition of human SK-OV-3 cells at 10 uM incubated for 48 hrs by sulforhodamine B assay relative to control; summary of the method: as §2
[31] = system: RXF 393; assay: Growth inhibition of human RXF 393 cells at 10 uM incubated for 48 hrs by sulforhodamine B assay relative to control; summary of the method: as §2
[32] = system: TK-10; assay: Growth inhibition of human TK-10 cells at 10 uM incubated for 48 hrs by sulforhodamine B assay relative to control; summary of the method: as §3
[33] = system: UO-31; assay: Growth inhibition of human UO-31 cells at 10 uM incubated for 48 hrs by sulforhodamine B assay relative to control; summary of the method: as §3
[34] = system: PC-3; assay: Growth inhibition of human PC-3 cells at 10 uM incubated for 48 hrs by sulforhodamine B assay relative to control; summary of the method: as §2
[35] = system: MCF7; assay: Growth inhibition of human MCF7 cells at 10 uM incubated for 48 hrs by sulforhodamine B assay relative to control; summary of the method: as §1
[36] = system: MDA-MB-468; assay: Growth inhibition of human MDA-MB-468 cells at 10 uM incubated for 48 hrs by sulforhodamine B assay relative to control; summary of the method: as §1

SMILES	inhibition of growth at 10 µM [1]	inhibition of growth at 10 µM [2]	inhibition of growth at 10 µM [3]	inhibition of growth at 10 µM [4]	inhibition of growth at 10 µM [5]	inhibition of growth at 10 µM [6]	inhibition of growth at 10 µM [7]	inhibition of growth at 10 µM [8]	inhibition of growth at 10 µM [9]	inhibition of growth at 10 µM [10]	inhibition of growth at 10 µM [11]	inhibition of growth at 10 µM [12]	inhibition of growth at 10 µM [13]	inhibition of growth at 10 µM [14]	inhibition of growth at 10 µM [15]	inhibition of growth at 10 µM [16]	inhibition of growth at 10 µM [17]	inhibition of growth at 10 µM [18]	inhibition of growth at 10 µM [19]	inhibition of growth at 10 µM [20]	other results
COc1cc2nc(-c3ccc(C(F)(F)F)cc3)cc(OCCN3CCCCC3)c2cc1OC	13%	13%	13%	13%	13%	13%	13%	13%	13%	13%	13%	13%	13%	13%	13%	13%	13%	13%	13%	13%	inhibition of growth at 10 µM [21]: 13%; inhibition of growth at 10 µM [22]: 13%; inhibition of growth at 10 µM [23]: 13%; inhibition of growth at 10 µM [24]: 13%; inhibition of growth at 10 µM [25]: 13%; inhibition of growth at 10 µM [26]: 13%; inhibition of growth at 10 µM [27]: 13%; inhibition of growth at 10 µM [28]: 13%; inhibition of growth at 10 µM [29]: 13%; inhibition of growth at 10 µM [30]: 13%; inhibition of growth at 10 µM [31]: 13%; inhibition of growth at 10 µM [32]: 13%; inhibition of growth at 10 µM [33]: 13%; inhibition of growth at 10 µM [34]: 13%; inhibition of growth at 10 µM [35]: 13%; inhibition of growth at 10 µM [36]: 13%
COc1cc2nc(-c3ccc(Cl)cc3)cc(OCCCN3CCCC3)c2cc1OC	62%	62%	62%	62%	62%	62%	62%	62%	62%	62%	62%	62%	62%	62%	62%	62%	62%	62%	62%	62%	inhibition of growth at 10 µM [21]: 62%; inhibition of growth at 10 µM [22]: 62%; inhibition of growth at 10 µM [23]: 62%; inhibition of growth at 10 µM [24]: 62%; inhibition of growth at 10 µM [25]: 62%; inhibition of growth at 10 µM [26]: 62%; inhibition of growth at 10 µM [27]: 62%; inhibition of growth at 10 µM [28]: 62%; inhibition of growth at 10 µM [29]: 62%; inhibition of growth at 10 µM [30]: 62%; inhibition of growth at 10 µM [31]: 62%; inhibition of growth at 10 µM [32]: 62%; inhibition of growth at 10 µM [33]: 62%; inhibition of growth at 10 µM [34]: 62%; inhibition of growth at 10 µM [35]: 62%; inhibition of growth at 10 µM [36]: 62%
